The source made the active and inactive calls. The rule behind the calls is not given here.
Assays:
Salmonella typhimurium [1] = assay: Antimutagenic activity in Salmonella Typhimurium TA1535 carrying pSK1002 containing umuC'-lacZ fused gene assessed as suppression of furyfuramide-induced SOS response to alteration in DNA synthesis at 0.1 mM measured by beta-galactosidase activity by Umu test; assay type: functional, Salmonella enterica subsp. enterica serovar Typhimurium
Outline: (§1)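 S. typhimurium TA1535/pSK1002 (umuC′-′lacZ fusion on the plasmid). The overnight culture was diluted 50-fold in fresh TGA medium and grown at 37 °C to A600 0.25-0.30. SOS induction was read as β-galactosidase activity in Miller units. The S9 mix used rat liver S9 (phenobarbital/5,6-benzoflavone-pretreated males) with G-6-P, NADH and NADPH cofactors.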

Salmonella typhimurium [2] = assay: Antimutagenic activity in Salmonella Typhimurium TA1535 carrying pSK1002 containing umuC'-lacZ fused gene assessed as suppression of activated Trp-P-1-induced SOS response to alteration in DNA synthesis at 0.05 mM measured by beta-galactosidase activity by Umu test; assay type: functional, Salmonella enterica subsp. enterica serovar Typhimurium; outline: as §1
Salmonella typhimurium [3] = assay: Antimutagenic activity in Salmonella Typhimurium TA1535 carrying pSK1002 containing umuC'-lacZ fused gene assessed as suppression of Trp-P-1-induced SOS response to alteration in DNA synthesis measured by beta-galactosidase activity by Umu test; assay type: functional, organism-based; settings: Salmonella enterica subsp. enterica serovar Typhimurium; outline: as §1
Salmonella typhimurium [4] = assay: Antimutagenic activity in Salmonella Typhimurium TA1535 carrying pSK1002 containing umuC'-lacZ fused gene assessed as suppression of activated MeIQ-induced SOS response to alteration in DNA synthesis at 0.3 mM measured by beta-galactosidase activity by Umu test; assay type: functional, Salmonella enterica subsp. enterica serovar Typhimurium; outline: as §1
Salmonella typhimurium [5] = assay: Antimutagenic activity in Salmonella Typhimurium TA1535 carrying pSK1002 containing umuC'-lacZ fused gene assessed as suppression of Trp-P-1-induced SOS response to alteration in DNA synthesis at 0.6 mM measured by beta-galactosidase activity by Umu test; assay type: functional, Salmonella enterica subsp. enterica serovar Typhimurium; outline: as §1
Salmonella typhimurium [6] = assay: Inhibition of activated MeIQ-induced SOS response to alteration in DNA synthesis in Salmonella Typhimurium TA1535 carrying pSK1002 containing umuC'-lacZ fused gene; assay type: functional, Salmonella enterica subsp. enterica serovar Typhimurium; settings: Salmonella enterica, read-out: ID50 (the source's name); outline: as §1
Salmonella typhimurium [7] = assay: Antimutagenic activity in Salmonella Typhimurium TA1535 carrying pSK1002 containing umuC'-lacZ fused gene assessed as suppression of activated Trp-P-1-induced SOS response to alteration in DNA synthesis at 0.6 mM measured by beta-galactosidase activity by Umu test; assay type: functional, Salmonella enterica subsp. enterica serovar Typhimurium; outline: as §1
Salmonella typhimurium [8] = assay: Antimutagenic activity in Salmonella Typhimurium TA1535 carrying pSK1002 containing umuC'-lacZ fused gene assessed as suppression of MeIQ-induced SOS response to alteration in DNA synthesis measured by beta-galactosidase activity by Umu test; assay type: functional, organism-based; settings: Salmonella enterica subsp. enterica serovar Typhimurium; outline: as §1
Salmonella typhimurium [9] = assay: Antimutagenic activity in Salmonella Typhimurium TA1535 carrying pSK1002 containing umuC'-lacZ fused gene assessed as suppression of activated MeIQ-induced SOS response to alteration in DNA synthesis at 0.6 mM measured by beta-galactosidase activity by Umu test; assay type: functional, Salmonella enterica subsp. enterica serovar Typhimurium; outline: as §1
Salmonella typhimurium [10] = assay: Antimutagenic activity in Salmonella Typhimurium TA1535 carrying pSK1002 containing umuC'-lacZ fused gene assessed as suppression of MeIQ-induced SOS response to alteration in DNA synthesis at 0.3 mM measured by beta-galactosidase activity by Umu test; assay type: functional, Salmonella enterica subsp. enterica serovar Typhimurium; outline: as §1
Salmonella typhimurium [11] = assay: Antimutagenic activity in Salmonella Typhimurium TA1535 carrying pSK1002 containing umuC'-lacZ fused gene assessed as suppression of Trp-P-1-induced SOS response to alteration in DNA synthesis at 0.05 mM measured by beta-galactosidase activity by Umu test; assay type: functional, Salmonella enterica subsp. enterica serovar Typhimurium; outline: as §1
Salmonella typhimurium [12] = assay: Antimutagenic activity in Salmonella Typhimurium TA1535 carrying pSK1002 containing umuC'-lacZ fused gene assessed as suppression of 0.1 j/M2 UV light-induced SOS response to alteration in DNA synthesis at 0.05 mM measured by beta-galactosidase activity by Umu test; assay type: functional, Salmonella enterica subsp. enterica serovar Typhimurium; outline: as §1
Salmonella typhimurium [13] = assay: Antimutagenic activity in Salmonella Typhimurium TA1535 carrying pSK1002 containing umuC'-lacZ fused gene assessed as suppression of furyfuramide-induced SOS response to alteration in DNA synthesis at 0.05 mM measured by beta-galactosidase activity by Umu test; assay type: functional, Salmonella enterica subsp. enterica serovar Typhimurium; outline: as §1
Salmonella typhimurium [14] = assay: Inhibition of MeIQ-induced SOS response to alteration in DNA synthesis in Salmonella Typhimurium TA1535 carrying pSK1002 containing umuC'-lacZ fused gene at 0.6 mM; assay type: functional, Salmonella enterica subsp. enterica serovar Typhimurium; design: scale not given: the % may be the effect or the level left; outline: as §1
Salmonella typhimurium [15] = assay: Inhibition of Trp-P-1-induced SOS response to alteration in DNA synthesis in Salmonella Typhimurium TA1535 carrying pSK1002 containing umuC'-lacZ fused gene at 0.6 mM; assay type: functional, Salmonella enterica subsp. enterica serovar Typhimurium; design: scale not given: the % may be the effect or the level left; outline: as §1
Salmonella typhimurium [16] = assay: Antimutagenic activity in Salmonella Typhimurium TA1535 carrying pSK1002 containing umuC'-lacZ fused gene assessed as suppression of activated Trp-P-1-induced SOS response to alteration in DNA synthesis at 0.1 mM measured by beta-galactosidase activity by Umu test; assay type: functional, Salmonella enterica subsp. enterica serovar Typhimurium; outline: as §1
Salmonella typhimurium [17] = assay: Inhibition of MeIQ-induced SOS response to alteration in DNA synthesis in Salmonella Typhimurium TA1535 carrying pSK1002 containing umuC'-lacZ fused gene; assay type: functional, Salmonella enterica subsp. enterica serovar Typhimurium; settings: Salmonella enterica, read-out: ID50 (the source's name); outline: as §1
Salmonella typhimurium [18] = assay: Antimutagenic activity in Salmonella Typhimurium TA1535 carrying pSK1002 containing umuC'-lacZ fused gene assessed as suppression of activated MeIQ-induced SOS response to alteration in DNA synthesis at 0.1 mM measured by beta-galactosidase activity by Umu test; assay type: functional, Salmonella enterica subsp. enterica serovar Typhimurium; outline: as §1

## COc1cc(-c2cc(=O)c3c(OC)c(OC)c(OC)c(OC)c3o2)ccc1O
Salmonella typhimurium [1]
  Activity: 511.2 Miller_unit
Salmonella typhimurium [2]
  Activity: 283.7 Miller_unit
Salmonella typhimurium [3]
  Activity: Active
Salmonella typhimurium [4]
  Activity: 243.5 Miller_unit
Salmonella typhimurium [5]
  Activity: 168.9 Miller_unit
Salmonella typhimurium [6]
  IC50: 300 µM
Salmonella typhimurium [7]
  Activity: 118.5 Miller_unit
Salmonella typhimurium [8]
  Activity: Active
Salmonella typhimurium [9]
  Activity: 224.2 Miller_unit
Salmonella typhimurium [10]
  Activity: 195.3 Miller_unit
Salmonella typhimurium [11]
  Activity: 299.6 Miller_unit
Salmonella typhimurium [12]
  Activity: 574.1 Miller_unit
Salmonella typhimurium [13]
  Activity: 551.2 Miller_unit
Salmonella typhimurium [14]
  Activity: 80.9%
Salmonella typhimurium [15]
  Activity: 72.4%
Salmonella typhimurium [16]
  Activity: 233.2 Miller_unit
Salmonella typhimurium [17]
  IC50: 40 µM
Salmonella typhimurium [18]
  Activity: 376.3 Miller_unit
